Data: ChEMBL document CHEMBL1124662, “Antiinflammatory activity of a series of substituted 2,3-dihydro-6-hydroxypyrimido[2,1-f]purine-4,8(1H,9H)-diones” (J Med Chem, 1989)

Experiments:
Rattus norvegicus [1] = assay: Antiinflammatory activity against reverse passive Arthus reaction-synovitis in rat at dose of 50 mg/kg per orally.; format: functional; settings: po
Procedure, shortened: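 Lewis rats dosed orally with drug or placebo 1 h before iv bovine serum albumin in saline, then 0.54 mg rabbit anti-BSA antibody intraarticular in one knee, saline in the other, under light anesthesia. Second oral dose at 3 h; the dose used is the total given before and after induction.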

Rattus norvegicus [2] = assay: Prophylactic antiinflammatory activity against adjuvant arthritic rat at dose of 25 mg/kg in noninjected 1 degree paw.; format: functional
Procedure, shortened: (§1)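 Heat-killed Mycobacterium tuberculosis ground and homogenized in paraffin oil (6 mg/mL); 0.1 mL injected into left hind paw. Drug dosed 1 h before challenge, then daily for 21 consecutive days; controls received methylcellulose. Both hind paw volumes measured by plethysmograph immediately and on day 21; % inhibition of Δ paw volume.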

Rattus norvegicus [3] = assay: Prophylactic antiinflammatory activity against adjuvant arthritic rat at dose of 25 mg/kg in noninjected 2 degree paw.; format: functional; procedure, shortened: as §1
Rattus norvegicus [4] = assay: Prophylactic antiinflammatory activity against adjuvant arthritic rat at dose of 50 mg/kg in noninjected 1 degree paw.; format: functional; procedure, shortened: as §1
Rattus norvegicus [5] = assay: Prophylactic antiinflammatory activity against adjuvant arthritic rat at dose of 50 mg/kg in noninjected 2 degree paw.; format: functional; procedure, shortened: as §1
Rattus norvegicus [6] = assay: Prophylactic anti-inflammatory activity in adjuvant arthritic rat at 12.5 mg/kg in noninjected 1 degree paw; format: functional; procedure, shortened: as §1
Rattus norvegicus [7] = assay: Prophylactic anti-inflammatory activity in adjuvant arthritic rat at 12.5 mg/kg in noninjected 2 degree paw; format: functional; procedure, shortened: as §1
Rattus norvegicus [8] = assay: Prophylactic oral administration in adjuvant arthritic rat model at 25 mg/kg in noninjected 2 degree paw; format: functional; procedure, shortened: as §1
[9] = Therapeutic oral administration in adjuvant arthritic rat model at 25 mg/kg in noninjected 2 degree paw; format: ADME, organism-based; design: dose 25 mg/kg, route oral
Procedure, shortened: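 Adjuvant arthritis (heat-killed M. tuberculosis in paraffin oil, 6 mg/mL, 0.1 mL into left hind paw) left to develop 7 days before first oral dose; treatment continued 35 days. Controls given methylcellulose; hind paw volumes measured by plethysmograph as Δ paw volume; % inhibition.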

Rattus norvegicus [10] = assay: Prophylactic anti-inflammatory activity in adjuvant arthritic rat at 6.25 mg/kg in noninjected 1 degree paw; format: functional; procedure, shortened: as §1
Rattus norvegicus [11] = assay: Prophylactic anti-inflammatory activity in adjuvant arthritic rat at 6.25 mg/kg in noninjected 2 degree paw; format: functional; procedure, shortened: as §1
Rattus norvegicus [12] = assay: Prophylactic anti-inflammatory activity in adjuvant arthritic rat at 25 mg/kg in noninjected 1 degree paw; format: functional; procedure, shortened: as §1

| SMILES | inhibition in vivo at 50 mg/kg (Rattus norvegicus [1]) [%] | inhibition in vivo at 25 mg/kg (Rattus norvegicus [2]) [%] | inhibition in vivo at 25 mg/kg (Rattus norvegicus [3]) [%] | inhibition in vivo at 50 mg/kg (Rattus norvegicus [4]) [%] | inhibition in vivo at 50 mg/kg (Rattus norvegicus [5]) [%] | inhibition in vivo at 12.5 mg/kg (Rattus norvegicus [6]) [%] | inhibition in vivo at 12.5 mg/kg (Rattus norvegicus [7]) [%] | ED50 (Rattus norvegicus [8]) [mg/kg] | ED50 [9] [mg/kg] | inhibition in vivo at 6.25 mg/kg (Rattus norvegicus [10]) [%] | inhibition in vivo at 6.25 mg/kg (Rattus norvegicus [11]) [%] | inhibition in vivo at 25 mg/kg (Rattus norvegicus [12]) [%] |
| --- | --- | --- | --- | --- | --- | --- | --- | --- | --- | --- | --- | --- |
| CCCc1c(O)n(Cc2ccc(F)cc2)c2nc3c(n2c1=O)C(=O)N(C)CN3C | 0 | 0 | 56 |  |  |  |  |  |  |  |  |  |
| CN1CN(C)c2nc3n(Cc4ccccc4)c(O)c(Sc4ccccc4)c(=O)n3c2C1=O |  |  |  | 15 | 23 |  |  |  |  |  |  |  |
| Cc1c(O)n(Cc2ccccc2)c2nc3c(n2c1=O)C(=O)N(C)CN3C | 0 | 0 | 22 | 46 | 69 | 0 | 36 |  |  |  |  |  |
| C/C=C/Cc1c(O)n(Cc2ccccc2)c2nc3c(n2c1=O)C(=O)N(C)CN3C | 0 | 24 | 40 | 44 | 71 | 20 |  |  |  |  |  |  |
| C/C(=C/Cc1c(O)n(Cc2ccccc2)c2nc3c(n2c1=O)C(=O)N(C)CN3C)C(F)(F)F | 25 | 45 | 74 |  |  | 47 | 64 | 8.8 | 4 | 33 | 60 |  |
| CCCc1c(O)n(Cc2ccccc2)c2nc3c(n2c1=O)C(=O)N(C)CN3C | 45 | 24 | 65 | 38 | 70 | 16 | 38 |  |  |  |  |  |
| CC(C)=CCc1c(O)n(Cc2ccc(F)cc2)c2nc3c(n2c1=O)C(=O)N(C)CN3C | 18 |  | 49 |  |  |  |  |  | 7.6 |  |  | 24 |
| CN1CN(C)c2nc3n(Cc4ccccc4)c(O)c(CCO)c(=O)n3c2C1=O | 8 |  |  |  |  |  |  |  |  |  |  |  |
| CCCc1c(O)n(Cc2cccs2)c2nc3c(n2c1=O)C(=O)N(C)CN3C |  | 20 | 51 |  |  | 20 | 13 |  |  |  |  |  |
| CSc1c(O)n(Cc2ccccc2)c2nc3c(n2c1=O)C(=O)N(C)CN3C | 10 |  |  | 33 | 61 |  |  |  |  |  |  |  |
| CN(C)/C=c1\c(=O)n(Cc2ccccc2)c2nc3c(n2c1=O)C(=O)N(C)CN3C | 27 |  |  |  |  |  |  |  |  |  |  |  |
| CN1CN(C)c2nc3n(Cc4ccccc4)c(O)c(Cc4ccccc4)c(=O)n3c2C1=O | 5 | 34 | 49 | 46 | 63 |  |  |  |  |  |  |  |
